Results on 2 molecules are retold here after ChEMBL document CHEMBL4007417, “Target Elucidation by Cocrystal Structures of NADH-Ubiquinone Oxidoreductase of Plasmodium falciparum (PfNDH2) with Small Molecule To Eliminate Drug-Resistant Malaria” (J Med Chem, 2017).

Each structure is given as a SMILES string. Activity calls are given as the source filed them. The rule behind the calls is not given here.

Test [1] has as its system Plasmodium falciparum. Put plainly: Antimalarial activity against chloroquine/quinine/sulfadoxine-pyrimethamine/amodiaquine-resistant asexual blood stage Plasmodium falciparum Dd2 after 72 hrs by SYBR green-based fluorometric analysis. In kind it is functional. To be noted: Dd2, 72 h. An outline of the steps: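 Mid-ring-stage cultures (~6-10 h post-invasion) at 1% parasitemia and 2% hematocrit, in triplicate. Twofold serial dilutions from a top concentration of 100 nM. Incubated 72 h at 37 °C under 5% CO2/5% O2/90% N2. Lysis buffer containing 5×SYBR Green I added, 20 min in the dark, fluorescence read at ex 485/em 538 nm. EC50 derived.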

For test [2], the system named is Plasmodium yoelii. Description: Antimalarial activity against Plasmodium yoelii YM infected in BALB/c mouse assessed as mouse survival at 30 mg/kg, sc administered QD for 4 days starting at 96 hrs post infection by Giemsa-staining based microscopic analysis. The format is functional. An outline of the steps:
(§1)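 Mice inoculated with 1×106 P. yoelii parasites. Subcutaneous dosing for 4 days starting 96 h post infection, given once daily or twice daily 8 h apart. Parasitemia followed on Giemsa-stained blood smears. Survival recorded at 40 days post infection; groups of n=3. DMSO-only mice served as untreated controls.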

Test [3] has as its system Plasmodium yoelii. Description: Antimalarial activity against Plasmodium yoelii YM infected in BALB/c mouse assessed reduction in parasitemia at 30 mg/kg/day, sc for 4 days by Giemsa-staining based microscopic analysis. The format is functional, organism-based. An outline of the steps: (§2)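 P. yoelii-infected mice, n=3 per group. Subcutaneous injection once daily for 4 days starting at 96 h post infection. Parasitemia followed on blood-smear microscopy, with inhibition measured at 24 h post treatment. Cure time taken as the minimum period to cure all mice; survival recorded at 40 days. DMSO controls included.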

In test [4] the test system is Plasmodium yoelii. Description: Antimalarial activity against Plasmodium yoelii YM infected in BALB/c mouse assessed as time duration for parasite cure at 30 mg/kg, sc administered QD for 4 days starting at 96 hrs post infection by Giemsa-staining based microscopic analysis. In kind it is functional. An outline of the steps: as §2
Test [5] has as its system Plasmodium yoelii. Put plainly: Antimalarial activity against Plasmodium yoelii YM infected in BALB/c mouse assessed as parasite cure level at 10 mg/kg, ip administered on days 1 post infection by Giemsa-stained microscopic analysis. In kind it is functional, organism-based. An outline of the steps:
(§3)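 Mice (groups of three) inoculated with 1×10^6 P. yoelii parasites. Single intraperitoneal dose of 10, 30 or 90 mg/kg given 24 h after inoculation. DMSO-only untreated group included. Outcome followed by blood-smear microscopy for cure, with survival scored at 40 days post infection.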

Test [6] has as its system Plasmodium yoelii. Put plainly: Antimalarial activity against Plasmodium yoelii YM infected in BALB/c mouse assessed as parasite growth inhibition at 30 mg/kg, sc administered QD for 4 days starting at 96 hrs post infection by Giemsa-staining based microscopic analysis. In kind it is functional. Conditions: read-out: GI. An outline of the steps:
as §2

The test system of test [7] is Plasmodium falciparum. Put plainly: Synergistic antimalarial activity against Plasmodium falciparum in presence of dihydroartemisinin. The format is functional. An outline of the steps: (§4)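 In vitro drug interaction analyses with other antimalarials against P. falciparum. Experiments repeated three times; error bars s.e.m.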
In test [8] the test system is Plasmodium yoelii. Put plainly: Antimalarial activity against Plasmodium yoelii YM infected in BALB/c mouse assessed as parasite cure level at 10 to 90 mg/kg, ip administered on days 1 post infection by Giemsa-stained microscopic analysis. The format is functional, organism-based. An outline of the steps:
as §3

Test [9] deals with Plasmodium falciparum. Description: Non-competitive inhibition of Plasmodium falciparum NDH2 expressed in Escherichia coli BL21 up to 50 nM by spectrophotometric analysis.
Test [10] deals with Plasmodium yoelii. Put plainly: Antimalarial activity against Plasmodium yoelii YM infected in BALB/c mouse assessed reduction in parasitemia at 10 mg/kg/day, sc for 4 days by Giemsa-staining based microscopic analysis. In kind it is functional, organism-based. An outline of the steps: as §2
Test [11] concerns Plasmodium falciparum. Put plainly: Synergistic antimalarial activity against Plasmodium falciparum in presence of chloroquine. In kind it is functional. An outline of the steps: as §4
Test [12] is described as follows: Inhibition of Plasmodium falciparum NDH2 N92R/S497R double mutant expressed in Escherichia coli DH5alpha competent cells using NADH and ubiquinone-1 as substrate by spectrophotometric analysis. An outline of the steps: (§5)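 Recombinant PfNDH2 point or double mutants assayed spectrophotometrically at 25 °C. Buffer: 50 mM MOPS pH 7.0, 150 mM NaCl, 1 mM EDTA, 0.01% Triton X-100. Substrates 50 µM NADH and 30 µM ubiquinone-1, with 0.5 nM enzyme and selected inhibitor concentrations.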

Test [13] has as its system Plasmodium yoelii. Put plainly: Antimalarial activity against Plasmodium yoelii YM infected in BALB/c mouse assessed as time duration for parasite cure at 10 mg/kg, sc administered QD for 4 days starting at 96 hrs post infection by Giemsa-staining based microscopic analysis. The format is functional. An outline of the steps:
as §2

In test [14] the test system is Plasmodium yoelii. Description: Antimalarial activity against Plasmodium yoelii YM infected in BALB/c mouse assessed as parasite growth inhibition at 10 mg/kg, sc administered QD for 4 days starting at 96 hrs post infection by Giemsa-staining based microscopic analysis. In kind it is functional. Conditions: read-out: GI. An outline of the steps:
as §2

Test [15] has as its system Plasmodium falciparum. Description: Binding affinity to Plasmodium falciparum NDH2 expressed in Escherichia coli BL21 assessed as reduction in NADH Kd by SPR assay.
Test [16] deals with Plasmodium falciparum. Description: Synergistic antimalarial activity against Plasmodium falciparum in presence of quinine. The format is functional. An outline of the steps:
as §4

The nature of test [17]: Inhibition of Plasmodium falciparum NDH2 D171R mutant expressed in Escherichia coli DH5alpha competent cells using NADH and ubiquinone-1 as substrate by spectrophotometric analysis. An outline of the steps:
as §5

Test [18] in a line: Inhibition of Plasmodium falciparum wild type NDH2 expressed in Escherichia coli BL21 using NADH and ubiquinone-1 as substrate by spectrophotometric analysis. An outline of the steps: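 Recombinant PfNDH2 activity measured spectrophotometrically at 25 °C. Buffer: 50 mM MOPS pH 7.0, 150 mM NaCl, 1 mM EDTA, 0.01% Triton X-100. Substrates 50 µM NADH and 30 µM ubiquinone-1, with 0.5 nM enzyme and selected inhibitor concentrations.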

Test [19] relates to Plasmodium yoelii. Put plainly: Antimalarial activity against Plasmodium yoelii YM infected in BALB/c mouse assessed as mouse survival at 10 mg/kg, sc administered QD for 4 days starting at 96 hrs post infection by Giemsa-staining based microscopic analysis. In kind it is functional. An outline of the steps: as §1
Test [20] concerns Plasmodium yoelii. Description: Antimalarial activity against Plasmodium yoelii YM infected in BALB/c mouse assessed as time duration for parasite cure at 5 mg/kg, sc administered QD for 4 days starting at 2 hrs post infection by Giemsa-staining based microscopic analysis. In kind it is functional. An outline of the steps: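 P. yoelii-infected mice, n=3 per group. Subcutaneous injection once daily for 4 days starting at 2 h post infection. Growth inhibition determined at 24 h post treatment by blood-smear microscopy. Cure time taken as the minimum period to cure all mice in the group.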

Test [21] is described as follows: Inhibition of Plasmodium falciparum NDH2 Y475R mutant expressed in Escherichia coli DH5alpha competent cells using NADH and ubiquinone-1 as substrate by spectrophotometric analysis. An outline of the steps:
as §5

A short description of test [22]: Inhibition of Plasmodium falciparum NDH2 N92R mutant expressed in Escherichia coli DH5alpha competent cells using NADH and ubiquinone-1 as substrate by spectrophotometric analysis. An outline of the steps: as §5
Test [23] deals with Plasmodium yoelii. Description: Antimalarial activity against Plasmodium yoelii YM infected in BALB/c mouse assessed as time duration for parasite cure at 10 mg/kg, sc administered BID for 4 days starting at 96 hrs post infection, 8 hrs apart by Giemsa-staining based microscopic analysis. The format is functional. An outline of the steps:
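P. yoelii-infected mice, n=3 per group. Subcutaneous injection twice daily, 8 h apart, for 4 days starting at 96 h post infection. Growth inhibition read from blood smears at 24 h post treatment. Cure time taken as the minimum period to cure all mice in the group. DMSO controls included.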

Test [24] is described as follows: Inhibition of Plasmodium falciparum NDH2 S497R mutant expressed in Escherichia coli DH5alpha competent cells using NADH and ubiquinone-1 as substrate by spectrophotometric analysis. An outline of the steps:
as §5

Consider `Cc1c(-c2ccc(Cc3ccc(SC(F)(F)F)cc3)cc2)[nH]c2cccc(F)c2c1=O`, for which the EC50 (usually the concentration giving half of the maximal effect) in [1] turned out to be 2.1 nM. Further, the survival at 30 mg/kg in test [2] stood at 66.7%. In addition, in test [3], the outcome was Active. The Time in test [4] stood at 18 days. In addition, the result in test [5] was inactive. In addition, the inhibition in vivo at 30 mg/kg in [6] turned out to be 77.4%.
Turning to `Cc1c(-c2ccc(Cc3ccc(OC(F)(F)F)cc3)cc2)[nH]c2cccc(F)c2c1=O`, the “fractional inhibitory concentration index (FICI)” value in test [7] turned out to be 0.56; in [11], 1.52; in test [16] it was 2.33. In addition, the EC50 in [1] stood at 3.83 nM. The result in test [8] and in test [10] was Active. Further, in test [9], the inhibition result was “Active”. Moreover, the IC50 (as a rule, the concentration needed to halve the response being measured) in [12] turned out to be 123 nM; in test [17], 9.74 nM; in test [18], 3.73 nM; in test [21] it was 31.7 nM; in test [22], 16.7 nM; in test [24], 17.1 nM. Moreover, the Time amounted to 17 days in test [13], 28 days in [20] and 16 days in test [23]. For the same molecule, the inhibition in vivo at 10 mg/kg in [14] was determined as 98.4%. Besides, the fold change (FC) in test [15] is 7. Moreover, the survival at 10 mg/kg in test [19] came to 100%.
